Hits are enriched below; roughly 1.5% of the tested compounds scored in any of these assays.
CHRM4 antagonist – human M4 muscarinic receptor antagonists, primary screen, CHO cells, Fluo-8 calcium fluorescence; Muscarinic acetylcholine receptor M4 (Homo sapiens), P08173; CHO-hM4 cells, ACh EC80; inhibition, % at 3 µM; hit rate 0.73% among 360,000;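 active = inhibition above its plate's cutoff, the mean inhibition of sample wells plus 3 SD, cut at about 27% in these data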
OXTR agonist – human OXTR agonists, primary screen, fluorescence, CHO-OTR cells, Fluo-8 calcium. Fluo-8 calcium fluorescence; normalized: DMSO 0%, oxytocin 100%. hit rate 0.32% among 320,000. activation, % at 3 µM. Oxytocin receptor (Homo sapiens), P30559;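 active = activation above the mean of all tested compounds plus 3 SD, cutoff set per screening run, cut at about 20% in these data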;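 also: peak over basal fluorescence ratio from a 100 s FLIPR kinetic read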
Target sequence (P30559 whole entry, looked up): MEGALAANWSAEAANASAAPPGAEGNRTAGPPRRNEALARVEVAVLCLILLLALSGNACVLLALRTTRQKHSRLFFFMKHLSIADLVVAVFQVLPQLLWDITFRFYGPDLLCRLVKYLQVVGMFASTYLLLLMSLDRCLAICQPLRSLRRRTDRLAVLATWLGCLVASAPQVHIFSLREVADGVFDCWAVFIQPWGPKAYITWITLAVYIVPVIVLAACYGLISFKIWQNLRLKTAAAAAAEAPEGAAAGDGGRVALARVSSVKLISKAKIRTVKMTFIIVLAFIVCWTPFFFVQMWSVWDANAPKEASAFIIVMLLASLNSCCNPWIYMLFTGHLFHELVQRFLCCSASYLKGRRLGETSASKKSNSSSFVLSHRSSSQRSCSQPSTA
V1R ag counter – agonists of human V1a receptor, primary screen, counter-screen for OXTR agonist project, fluorescence, CHO-V1R cells. Fluo-8 calcium fluorescence, agonist mode; 0% DMSO, 100% 3 nM vasopressin. activation, % at 3 µM. hit rate 0.25% among 320,000. AID 2797, 2010. Vasopressin V1a receptor (Homo sapiens), P37288;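 active = activation above the mean activation of all tested compounds plus 3 SD, per screening run, cut at about 20% in these data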;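 also: signal is peak over basal fluorescence ratio across a 100 second FLIPR read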
M4 PAM – human M4 muscarinic receptor positive allosteric modulators, primary screen, CHO-K1 cells, Fluo-8 calcium fluorescence. Muscarinic acetylcholine receptor M4 (Homo sapiens), P08173. CHO-K1 hM4/Gqi5, ACh EC20; 0% = ACh EC20, 100% = maximal ACh. activation, % at 3 µM. hit rate 0.4% among 360,000;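 active = activation above its plate's cutoff, the mean activation of sample wells plus 3 SD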
M4 ag – human M4 muscarinic receptor agonists, primary screen, CHO-K1 cells, Fluo-8 calcium fluorescence; Muscarinic acetylcholine receptor M4 (Homo sapiens), P08173; CHO-K1 hM4/Gqi5; vehicle 0%, full acetylcholine response 100%; hit rate 0.14% among 360,000; activation, % at 3 µM;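 active = activation above the run mean over all test wells plus 3 SD, cut at about 32% in these data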;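 also: peak over basal fluorescence ratio per well then scaled between controls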
OXTR potentiator – human OXTR potentiators, primary screen, fluorescence, CHO-OTR cells, Fluo-8 calcium. Oxytocin receptor (Homo sapiens), P30559. Fluo-8 calcium fluorescence, potentiator mode; 0% = oxytocin EC15, 100% = EC100. activation, % at 3 µM. hit rate 0.061% among 320,000;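 active = activation above that plate's cutoff, the mean activation of tested compounds plus 3 SD, cut at about 6.6% in these data, passing the limit was not always enough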
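Assay system: CHO cell line stably expressing human OTR. Reagent: EC15 oxytocin agonist. Dosing: single dose, 3.0 µM nominal final compound concentration. Timing: compound 6 min at room temperature before oxytocin, 100 s read. Signal: kinetic Fluo-8 calcium fluorescence. Controls: oxytocin EC15 low and EC100 high.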
V1R ag confirm – V1a receptor agonists, calcium signal, confirmation, Fluo-8 calcium fluorescence, CHO-V1R cells. shares compounds with V1R ag counter. agonist. activation, % at 3 µM. hit rate 20% among 180. AID 434964, 2010;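 active = average activation exceeds primary screen hit cutoff, cut at about 21% in these data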;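 also: peak over basal fluorescence ratio during a 100 s FLIPR read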
OXTR counter – human OXTR agonists, counter-screen for V1R agonist project, fluorescence, CHO-OTR cells, triplicate. AID 434969, 2010. hit rate 10% among 180. shares compounds with V1R ag counter. activation, % at 3 µM. Fluo-8 calcium fluorescence;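 active = mean activation over three repeats above the cutoff from the earlier oxytocin receptor agonist screen, cut at about 20% in these data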;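 also: peak over minimum fluorescence ratio within a 100 second FLIPR read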
A number is an active result; n = inactive; x = not tested or not shown.

SMILES	CHRM4 antagonist	OXTR agonist	V1R ag counter	M4 PAM	M4 ag	OXTR potentiator	V1R ag confirm	OXTR counter
CCOc1ccc(NC(=O)CN(C)C(=O)c2ccc(NC3CC3)c([N+](=O)[O-])c2)cc1OCC	n	n	n	n	n	n	x	x
CC1=C(C(=O)N(C(C)C)C(C)C)CC(CC(=O)NC2CC2)C(=O)N1CCCN1CCCC1=O (stereo unspecified)	n	x	x	n	n	x	x	x
COc1ccc(Cn2c(C3CCCCC3)nc3c(c(=O)c4ccccc4n3C)c2=O)cc1	x	n	n	x	x	n	x	x
O=C(/C=C/c1ccc(F)cc1)NC(=S)NNC(=O)[C@H]1C[C@@H]1c1ccccc1	n	n	26.2	n	53.1	n	n	n
CCCNS(=O)(=O)c1ccc(Oc2ncc(C(F)(F)F)cc2Cl)cc1	n	n	22.7	n	n	n	n	n
O=c1oc(-c2ccccc2)c(-c2ccccc2)c2ccccc12	n	x	x	n	n	x	x	x
c1ccc(Nc2ccccc2Nc2ccccn2)nc1	n	n	49.5	n	n	n	n	n
CNC(=O)c1[nH]cnc1C(=O)Nc1ccccn1	n	n	43.3	n	n	n	n	n
Cc1cccc(OCCC(=O)N(C)CC(=O)Nc2cccc3ccccc23)c1	n	n	n	n	n	n	x	x
O=C(NNC(=S)NC(=O)c1ccco1)c1ccc(F)cc1	n	n	29.0	n	n	n	n	n
S=C(NCc1ccc(Cl)cc1)Nc1ccncc1	n	n	22.4	n	n	n	n	n
C#CCOCCOCCOCCNc1nc(N2CCN(C(=O)CCCCCCCCCCNC(=O)[C@@H](CCC(=O)O)n3cc(CCCCCN)nn3)CC2)nc(N2CCN(C(=O)CCCCCCCCCCNC(=O)[C@H](CCCCN)n3cc(C[C@@H](C)CC)nn3)CC2)n1	n	n	44.8	n	32.9	n	43.6	n
CC1CCN(S(=O)(=O)c2ccc(NC(=O)c3ccncc3)cc2)CC1	n	n	n	n	n	n	x	x
CCc1ccc(CN(Cc2cccnc2)C(=O)/C=C/c2ccc(OC)cc2)cc1	n	n	n	n	n	n	x	x
Cc1cc(/C=N/n2cnnc2)c(O)c([N+](=O)[O-])c1	n	n	n	n	n	n	x	x
CCC(=O)N(CCc1ccc(OC)c(OC)c1)Cc1cc2ccc(C)cc2n2nnnc12	n	n	n	n	n	n	x	x
CCc1ccc(NC(=O)N(CCCN2CCOCC2)C(C)c2cc3cccc(OC)c3o2)cc1 (stereo unspecified)	n	n	21.7	n	n	n	n	n
Cn1c2ccccc2c(=O)c2c(=O)n(C3CCCCC3)c(-c3cccs3)nc21	n	n	20.8	n	n	n	51.0	32.6
O=C1NC2(CCCCCC2)C(=O)N1Cc1ccccc1F	n	n	n	n	n	n	x	x
Fc1ccc(CSc2ccc3nnc(-c4cccs4)n3n2)cc1	n	n	23.7	n	n	n	n	n
CCOc1cccc(C2C(C(=O)c3ccc(C)o3)=C(O)C(=O)N2c2nccs2)c1 (stereo unspecified)	n	n	38.6	n	n	n	n	n
C=CCn1c(C)c(/C=C/c2cc[n+](C)cc2)c2ccccc21	n	n	25.2	n	n	n	n	n
Cc1ccc(C)c(OCC(O)CN2CCC(CN3C(=O)c4cccc5cccc(c45)C3=O)CC2)c1 (stereo unspecified)	n	n	n	n	n	n	x	x
OC(COc1ccc(F)cc1Cl)CN1CCC(Cc2ccccc2)CC1 (stereo unspecified)	n	n	22.1	n	n	n	n	n
CCOc1ccc(NC2=NCC(=O)N2CCc2ccccc2)cc1	n	n	20.4	n	n	n	n	n
C#CCOCCOCCOCCNc1nc(N2CCN(C(=O)CCCCCCCCCCNC(=O)[C@H](CCCCN)n3cc(C)nn3)CC2)nc(N2CCN(C(=O)CCCCCCCCCCNC(=O)[C@@H]([C@H](C)O)n3cc(C)nn3)CC2)n1	n	n	30.7	n	n	n	n	n
C#CCOCCOCCOCCNc1nc(N2CCN(C(=O)CCCCCCCCCCNC(=O)Cn3cc(CCCCCN)nn3)CC2)nc(N2CCN(C(=O)CCCCCCCCCCNC(=O)Cn3cc(C[C@@H](C)O)nn3)CC2)n1	n	n	26.9	n	n	n	n	n
O=C(CCNS(=O)(=O)c1ccccc1)N1CCCCCCC1	n	n	n	n	n	n	x	x
CN(C)S(=O)(=O)n1cnc([C@@H]2[C@@H]3C(=O)OC[C@@H]3C[C@]23N=CN(Cc2ccccc2)C3=O)c1	n	n	n	n	n	n	x	x
COc1ccc(CCn2c(C3CCCCC3)nc3c(c(=O)c4ccccc4n3C)c2=O)cc1	n	n	27.6	n	45.1	n	n	n
